Laboratory results taken from ChEMBL document CHEMBL1132342, “Novel hypotensive agents from Verbesina caracasana. 6. Synthesis and pharmacology of caracasandiamide” (1999).
Values joined by “and” are separate entries in the source; they are usually repeats but may differ in a detail not shown here. Equal entries are not always repeated.

Assays:
Rattus norvegicus [1] = assay: Change in systolic blood pressure after iv administration of 4.12 uM/Kg in anesthetized rats; format: functional, Artery
Outline: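 Doses were 4.12 µM/kg (two agents), guanethidine 25, clonidine 0.108, hexamethonium 12, reserpine 8, papaverine 5 and histamine […]. Peak changes in systolic BP or HR were recorded.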

Rattus norvegicus [2] = assay: Change in systolic blood pressure after iv administration of 400 ug/Kg compound (treatment with hexamethonium (5 mg/Kg, iv)in anesthetized rats; format: functional, Artery
Outline: (§1)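 Urethane-anesthetized male Wistar rats, 6 per group, received iv doses of 200-1600 µg/kg (ratio 2.0) given alone or under a pretreatment. Pretreatments were continuous iv papaverine infusion (1 mg/kg/min), reserpine 5 mg/kg/day ip for 2 days, or hexamethonium 5 mg/kg iv. Peak changes in femoral arterial BP and HR were recorded; values are mean ± SE.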

Rattus norvegicus [3] = assay: Change in systolic blood pressure after iv administration of 400 ug/Kg in the presence of acetylcholine (agonist) in anesthetized rats; format: functional, Artery
Outline: (§2)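 Anesthetized male Wistar rats, two groups of 8, received 400 or 1600 µg/kg iv. Before and after this dose, iv agonist challenges were given: noradrenaline 1 µg/kg, adrenaline, acetylcholine 2.50 µg/kg, or isoprenaline. Systolic/diastolic BP, heart rate and dP/dt responses were recorded before (control) and after dosing; significance was set at p < 0.05 versus control.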

Rattus norvegicus [4] = assay: Change in systolic blood pressure after iv administration of 400 ug/Kg in the presence of isoprenaline (agonist) in anesthetized rats; format: functional, Artery; outline: as §2
Rattus norvegicus [5] = assay: Change in diastolic blood pressure after iv administration of 4.12 uM/Kg in anesthetized rats; format: functional, Artery
Rattus norvegicus [6] = assay: Change in systolic blood pressure after iv administration of 800 ug/Kg in anesthetized rats; format: functional, Artery
Outline: (§3)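 Urethane-anesthetized (10% w/v, […] ip in saline) adult male Wistar rats, trachea cannulated, breathing spontaneously, 37 °C. Femoral artery catheter for blood pressure, femoral vein for dosing. Sequential iv doses 50–3200 µg/kg (ratio 2.0) in saline, each given after parameters returned to baseline. Peak changes recorded; means ± SE, n = 12 (n = 7 at 3200 µg/kg).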

Rattus norvegicus [7] = assay: Change in diastolic blood pressure after iv administration of 800 ug/Kg compound (treatment with hexamethonium (5 mg/Kg, iv)in anesthetized rats; format: functional, Artery
Outline: (§4)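 In anesthetized male Wistar rats, responses to iv compound (200–1600 µg/kg, ratio 2.0) were measured alone and under three pretreatments: continuous iv papaverine infusion (1 mg/kg/min), ip reserpine (5 mg/kg/day for 2 days), or iv hexamethonium (5 mg/kg). Peak changes are given as mean ± SE, n = 6 per group; p < 0.05 versus control.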

Rattus norvegicus [8] = assay: Change in diastolic blood pressure after iv administration of 800 ug/Kg compound (treatment with papaverine(1 mg/Kg/min, iv)in anesthetized rats; format: functional, Artery; outline: as §4
Rattus norvegicus [9] = assay: Change in systolic blood pressure after iv administration of 1600 ug/Kg in anesthetized rats; format: functional, Artery
Outline: (§5)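 Male Wistar rats (299 ± 3 g) were anesthetized with ethylurethane ip, tracheally cannulated and breathing spontaneously, at 37 °C, and stabilized for 60 min. Doses of 50-3200 µg/kg (ratio 2.0) in saline were injected by femoral vein, 50 µL each. Recordings: femoral arterial BP, electromagnetic abdominal-aortic flow, SV from integrated pulsatile flow, polygraphic RF. Peak changes, mean ± SE, n = 12 (n = 7 at 3200).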

Rattus norvegicus [10] = assay: Change in diastolic blood pressure after iv administration of 1600 ug/Kg compound (treatment with papaverine(1 mg/Kg/min, iv)in anesthetized rats; format: functional, Artery; outline: as §4
Rattus norvegicus [11] = assay: Change in heart rate after iv administration of 1600 ug/kg compound (treatment with papaverine(1 mg/kg/min, iv))in anesthetized rats; format: functional; outline: as §4
Rattus norvegicus [12] = assay: Change in heart rate after iv administration of 1600 ug/kg compound (treatment with reserpine(5 mg/kg/day for 2 days, ip))in anesthetized rats; format: functional; outline: as §4
Rattus norvegicus [13] = assay: Change in heart rate after iv administration of 1600 ug/Kg in anesthetized rats; format: functional
Outline: (§6)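 Adult male Wistar rats under ip ethylurethane (10% w/v in saline, 1 mL/kg) with tracheal cannula and spontaneous breathing, kept at 37 °C. Arterial BP was recorded by femoral artery catheter; compound in saline (50 µL) was given via femoral vein at 50–3200 µg/kg, ratio 2.0. Peak change is given as mean ± SE, n = 12 (n = 7 at 3200 µg/kg).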

Rattus norvegicus [14] = assay: Change in heart rate after iv administration of 4.12 uM/Kg in anesthetized rats; format: functional
Rattus norvegicus [15] = assay: Change in heart rate after iv administration of 400 ug/Kg in anesthetized rats; format: functional; outline: as §6
Rattus norvegicus [16] = assay: Change in heart rate after iv administration of 50 ug/Kg in anesthetized rats; format: functional; outline: as §5
Rattus norvegicus [17] = assay: Change in heart rate after iv administration of 800 ug/kg compound (treatment with papaverine(1 mg/kg/min, iv))in anesthetized rats; format: functional; outline: as §1
Rattus norvegicus [18] = assay: Change in heart rate after iv administration of 800 ug/Kg compound (treatment with hexamethonium (5 mg/Kg, iv)in anesthetized rats; format: functional; outline: as §1
Rattus norvegicus [19] = assay: Change in heart rate after iv administration of 800 ug/Kg in anesthetized rats; format: functional; outline: as §5
Rattus norvegicus [20] = assay: Change in mean aortic flow after iv administration of 50 ug/Kg in anesthetized rats; format: functional; outline: as §5
Rattus norvegicus [21] = assay: Maximum rate of rise of the left ventricular isovolumetric pressure was measured after iv administration of 50 ug/Kg in anesthetized rats; format: functional, Heart left ventricle; outline: as §3
Rattus norvegicus [22] = assay: Maximum rate of rise of the left ventricular isovolumetric pressure was measured after iv administration of 1600 ug/Kg in anesthetized rats; format: functional, Heart left ventricle; outline: as §3
Rattus norvegicus [23] = assay: Maximum rate of rise of the left ventricular isovolumetric pressure after iv administration of 400 ug/Kg compound (treatment with hexamethonium (5 mg/Kg, iv)in anesthetized rats; format: functional, Heart left ventricle
Outline: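 Anesthetized rats, n = 6 per group, received iv doses of 200–1600 µg/kg (ratio 2.0) either alone (control) or under pretreatment: continuous iv papaverine infusion 1 mg/kg/min, reserpine 5 mg/kg/day ip for 2 days, or hexamethonium 5 mg/kg iv. Peak changes in BP, heart rate and dP/dt recorded; means ± SE, p < 0.05 versus control.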

Rattus norvegicus [24] = assay: Maximum rate of rise of the left ventricular isovolumetric pressure was measured after iv administration of 400 ug/Kg in anesthetized rats; format: functional, Heart left ventricle; outline: as §3
Rattus norvegicus [25] = assay: Change in respiratory frequency after iv administration of 100 ug/Kg in anesthetized rats; format: functional; outline: as §5
Rattus norvegicus [26] = assay: Maximum rate of rise of the left ventricular isovolumetric pressure was measured after iv administration of 4.12 uM/Kg in anesthetized rats; format: functional, Heart left ventricle

COc1ccc(C2C(c3ccc(OC)c(OC)c3)[C@H](C(=O)NCCCC/N=C(\N)NCC=C(C)C)[C@@H]2C(=O)NCCCC/N=C(\N)NCC=C(C)C)cc1OC (stereo partly specified) [CARACASANDIAMIDE]
BP (Rattus norvegicus [1]): -43 mmHg | BP (Rattus norvegicus [2]): -41 mmHg | BP (Rattus norvegicus [3]): -27 mmHg | BP (Rattus norvegicus [4]): -36 mmHg | BP (Rattus norvegicus [5]): -47 mmHg | BP (Rattus norvegicus [6]): -30 mmHg | Change in BP (Rattus norvegicus [6]): -29% | BP (Rattus norvegicus [7]): -53 mmHg | BP (Rattus norvegicus [8]): -16 mmHg | BP (Rattus norvegicus [9]): -41 mmHg | Change in BP (Rattus norvegicus [9]): -39% | BP (Rattus norvegicus [10]): -29 mmHg | Heart rate (Rattus norvegicus [11]): -31 beats min-1 | Heart rate (Rattus norvegicus [12]): -14 beats min-1 | Change in heart rate (Rattus norvegicus [13]): -8% | Heart rate (Rattus norvegicus [13]): -30 beats min-1 | Heart rate (Rattus norvegicus [14]): -35 beats min-1 | Change in heart rate (Rattus norvegicus [15]): -4% | Heart rate (Rattus norvegicus [15]): -16 beats min-1 | Change in heart rate (Rattus norvegicus [16]): -3% | Heart rate (Rattus norvegicus [16]): -9 beats min-1 | Heart rate (Rattus norvegicus [17]): -17 beats min-1 | Heart rate (Rattus norvegicus [18]): -57 beats min-1 | Change in heart rate (Rattus norvegicus [19]): -4% | Heart rate (Rattus norvegicus [19]): -16 beats min-1 | Change in mean aortic flow (Rattus norvegicus [20]): 26% | Mean aortic flow (Rattus norvegicus [20]): 19 mL/min | Change in dP/dt (Rattus norvegicus [21]): 17% | dP/dt (Rattus norvegicus [21]): 1070 mmHg s-1 | Change in dP/dt (Rattus norvegicus [22]): 60% | dP/dt (Rattus norvegicus [22]): 3676 mmHg s-1 | dP/dt (Rattus norvegicus [23]): 3938 mmHg s-1 | Change in dP/dt (Rattus norvegicus [24]): 43% | dP/dt (Rattus norvegicus [24]): 2615 mmHg s-1 | Change in respiratory frequency (Rattus norvegicus [25]): 6 beats min-1 and 6% | dP/dt (Rattus norvegicus [26]): 3991 mmHg s-1
